Results pooled from the literature.
Target: Tyrosine-protein kinase ABL2 (ABL2, Homo sapiens, UniProt P42684)

| Compound | test | setting | measurement | value |
| --- | --- | --- | --- | --- |
| CC(C)(C)c1cc(C=C(C#N)C#N)cc(Br)c1O | enzyme activity, inhibitor | 0.5 µM | remaining activity | 57.1% |
| Cc1nn(C)cc1-c1nc2c(N3CCN(Cc4ccc(Cl)cc4)CC3)c(Cl)cnc2[nH]1 | binding, competition with immobilised ligand | 1 µM | remaining binding | 100% |
| Cn1cc(-c2cccc(N3CCc4c(sc5c4CC(C)(C)C5)C3=O)c2CO)cc(Nc2ccncn2)c1=O | enzyme activity, inhibitor | 1 µM | inhibition | 4% |
| COc1ncccc1-c1cnn2ccc(N3CCN(C(=O)OC(C)C)CC3)nc12 | binding, competition with immobilised ligand | 1 µM | remaining binding | 100% |
| Nc1ncc(-c2nc(N3CCOCC3)nc(N3CCOCC3)n2)c(C(F)F)n1 | binding, competition with immobilised ligand | 10 µM | remaining binding | 99% |
| C#Cc1n[nH]c2c(-c3cn([C@@H](C)c4ccccn4)c(=O)[nH]c3=O)cc(F)cc12 | enzyme activity, inhibitor | 0.1 µM | inhibition | 5.9% |
| COc1cc(Nc2ncc(F)c(Nc3ccc4c(n3)NC(=O)C(C)(C)O4)n2)cc(OC)c1OC | binding, competition with immobilised ligand | 10 µM | inhibition | 77% |
| Cn1cncc1[C@](O)(COc1ccc(C#N)cc1-c1ccc(OC(F)(F)F)cc1)c1ccc(C#N)cc1 | cell-free assay, competition with immobilised ligand | 1 µM | remaining binding | 83% |
| O=c1[nH]c2ccccc2n1C1CCN(Cc2ccc(-c3[nH]c4cc5ncnc5cc4nc3-c3ccccc3)cc2)CC1 | cell-free assay | 0.5 µM | remaining signal | 96.8% |
| Cn1cc(-c2cc(F)cc(N3CCn4c(cc5c4CCCC5)C3=O)c2CO)cc(Nc2ccc(N3CCN(C4COC4)CC3)cn2)c1=O | enzyme activity, inhibitor | 0.1 µM | inhibition | 11% |
| C#Cc1n[nH]c2c(-c3cn([C@@H](C)c4ccccc4)c(=O)[nH]c3=O)cc(F)cc12 | enzyme activity, inhibitor | 0.1 µM | inhibition | 2.4% |
